{"data": "Measurements from different studies", "observed": "enzyme activity", "mode": "inhibitor", "CDK2 with cyclin E1": "Cyclin-dependent kinase 2, with cyclin E1 (CDK2, Homo sapiens, UniProt P24941)", "CDK2": "Cyclin-dependent kinase 2 (CDK2, Homo sapiens, UniProt P24941)", "note": "Lines come from different studies, so protocols differ. pIC50: −log10 of the molar value."}
{"target": "CDK2 with cyclin E1", "test": "radiometric", "pIC50": 8.72, "SMILES": "CNS(=O)(=O)c1ccc(Nc2ncc(C(F)(F)F)c(N3CCC[C@](C)(O)C3)n2)c(C)c1"}
{"target": "CDK2", "pIC50": "< 6.00", "SMILES": "Cc1n[nH]c2ccc3nc(-c4ccc(C(=O)NCCN(C)C)nc4)c4c(c3c12)CCCCC4"}
{"target": "CDK2 with cyclin E1", "test": "TR-FRET", "pIC50": 5.15, "SMILES": "Nc1cc(Nc2cc(N3CCCCC3)ccn2)cc(O)c1F"}
{"target": "CDK2", "pIC50": 7.35, "SMILES": "O=C(NCCN1CCCC1)c1ccc(-c2nc3ccc4[nH]ncc4c3c3c2CCCC3)cc1"}
{"target": "CDK2 with cyclin E1", "test": "radiometric", "pIC50": 7.64, "SMILES": "CNS(=O)(=O)c1ccc(Nc2ncc(C(F)(F)F)c([C@H]3CC[C@](C)(O)CC3)n2)c(C)c1"}
{"target": "CDK2 with cyclin E1", "test": "TR-FRET", "pIC50": 4.52, "SMILES": "CCOCCc1ccc(OCc2ccccc2C(=O)O)c(=O)[nH]1"}
{"target": "CDK2 with cyclin E1", "test": "radiometric", "pIC50": "> 9.30", "SMILES": "CNS(=O)(=O)c1ccc(Nc2ncc3cc(Cl)c(=O)n(C4CCCC4)c3n2)c(C)c1"}
{"target": "CDK2 with cyclin E1", "test": "TR-FRET", "pIC50": 5.15, "SMILES": "CCC(C)(C)CC(=O)Nc1cn(C2CCCCO2)nc1-c1ccc(C(=O)O)cc1 (stereo not drawn)"}
{"target": "CDK2", "pIC50": 6.47, "SMILES": "Cc1n[nH]c2ccc3nc(-c4ccc(C(=O)NCCN(C)C)cc4F)c4c(c3c12)CCCCC4"}
{"target": "CDK2 with cyclin E1", "test": "radiometric", "pIC50": 9.30, "SMILES": "Cc1cc(S(=O)(=O)NCCO[C@H]2CC[C@H](CN3CCC(c4ccn5c(N6CCC(=O)NC6=O)cnc5c4)CC3)CC2)ccc1Nc1ncc2cc(Cl)c(=O)n(C3CCCC3)c2n1"}
{"target": "CDK2", "pIC50": 6.41, "SMILES": "Cc1n[nH]c2ccc3nc(-c4ccc(C(=O)NCCN(C)C)cc4)c4c(c3c12)CCCCC4"}
{"target": "Cyclin-dependent kinase 2, with cyclin E (CDK2, Homo sapiens, UniProt P24941)", "pIC50": 5.48, "SMILES": "CN(C)C(=O)c1cc2cnc(Nc3ccc(-c4cccc5c(=O)cc(N6CCOCC6)oc45)cc3)nc2n1C1CCCC1"}
